The list is not random: actives were taken first. Their share in the collection is about 2.7%.
NR2E3 ag-1 = NR2E3 agonists in two-hybrid cells, primary screen, cell-based, luminescence, CHO-S, Gal4-NCOR/VP16-NR2E3. luciferase. inhibition of corepressor binding, % at 3.98 µM. hit rate 0.35% among 360,000;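 active means inhibition above the mean of all tested compounds plus 3 SD, cut at about 70% in these data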;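 further: 0% = DMSO with NR2E3 transfected cells and 100% = cells lacking NR2E3 construct; higher means lower luciferase signal from less NR2E3 corepressor binding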
NR1D1 modulator = modulators of Rev-erb alpha DNA binding, primary screen, biochemical, FITC-DNA, fluorescence polarization, uHTS; Nuclear receptor subfamily 1 group D member 1 (Homo sapiens), P20393; Rev-erbα–FITC-DNA binding, 90 min; activity, % at 10 µM; hit rate 0.79% among 370,000;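 active means activity above about 14%, limit read from the data; passing the limit was not always enough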;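 further: 0% = DMSO wells with 35 nM protein and 100% = DMSO wells with 750 nM protein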
Target sequence (P20393 whole entry, looked up): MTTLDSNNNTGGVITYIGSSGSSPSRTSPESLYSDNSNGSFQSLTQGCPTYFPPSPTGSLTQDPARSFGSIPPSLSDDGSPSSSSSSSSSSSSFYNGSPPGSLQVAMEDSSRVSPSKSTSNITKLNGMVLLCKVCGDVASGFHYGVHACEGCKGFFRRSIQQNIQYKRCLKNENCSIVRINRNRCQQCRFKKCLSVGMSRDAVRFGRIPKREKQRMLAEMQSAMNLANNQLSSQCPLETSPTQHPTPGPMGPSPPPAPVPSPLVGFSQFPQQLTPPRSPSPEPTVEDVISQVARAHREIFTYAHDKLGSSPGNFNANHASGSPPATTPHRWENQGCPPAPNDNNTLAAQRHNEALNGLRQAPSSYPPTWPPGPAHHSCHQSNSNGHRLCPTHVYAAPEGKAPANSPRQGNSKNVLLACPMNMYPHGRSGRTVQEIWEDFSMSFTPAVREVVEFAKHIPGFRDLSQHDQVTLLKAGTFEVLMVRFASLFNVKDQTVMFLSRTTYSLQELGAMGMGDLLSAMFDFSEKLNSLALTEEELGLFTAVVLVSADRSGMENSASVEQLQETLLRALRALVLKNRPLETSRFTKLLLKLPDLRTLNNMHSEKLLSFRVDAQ
MC4R antag cAMP = MC4R antagonists of cAMP signaling, primary screen, cell-based, TR-FRET, antagonist arm of biased-ligand search; Melanocortin receptor 4 (Homo sapiens), P32245; MC4R-expressing cells, MTII-stimulated cAMP, LANCE TR-FRET; inhibition, % at 6.5 µM; hit rate 0.48% among 360,000;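 active means inhibition above its plate's cutoff, the mean of tested wells on that plate plus 3 SD, cut at about 29% in these data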;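 further: 0% = Melanotan II alone and 100% = Melanotan II plus saturating MCL0020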
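Test system: U2OS cells stably expressing human melanocortin 4 receptor (MC4R); also added: Melanotan II challenge; compound: 6.5 µM single dose; timing: 30-min compound preincubation, 1-h Melanotan II challenge, 1-h detection, room temperature; signal: Eu-cAMP/anti-cAMP TR-FRET, emission 671 nm; repeats: one well per compound, no replicates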
PG9 Ab binder = binders of HIV-1 gp120 antibody PG9, primary screen, biochemical, TR-FRET | HIV-1 gp120 / PG9 antibody interaction | TR-FRET gp120-PG9 antibody binding | inhibition, % at 6.7 µM | hit rate 0.43% among 360,000; in the data active means inhibition above about 8.5%
NR2E3 ag-2 = inhibitors of NR2E3-RetCOR corepressor binding, primary screen, NR2E3 agonist project, biochemical, TR-FRET, GST-NR2E3, biotin-RetCOR | Photoreceptor-specific nuclear receptor (Homo sapiens), Q9Y5X4 | 1536-well | inhibition of corepressor binding, % at 4.78 µM | hit rate 0.12% among 320,000 | AID 2300, 2010;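 active means percent inhibition above the cutoff of mean plus 3 SD of all tested compounds, set per screening campaign, cut at about 20% in these data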;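 further: 0% = DMSO wells and 100% = biotin wells as full block of FRET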
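Test system: GST-NR2E3 and biotin-RetCOR proteins | Quantity: 1.35 nM GST-tagged NR2E3 final | Medium: Tris pH 7.5 | Also added: 7 nM biotin-RetCOR | Dosing: Compound at 4.8 µM, single dose | Timing: 5 h at 4 °C | Detection: Time-resolved FRET | Read-out basis: Percent inhibition | Benchmarks: Biotin wells as high control, 0.6% DMSO wells as low control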
MC4R ag barr = MC4R agonists recruiting beta-arrestin, primary screen, cell-based, luminescence, agonist arm of biased-ligand search; hit rate 0.98% among 360,000; Melanocortin receptor 4 (Homo sapiens), P32245; activation, % at 8.9 µM; AID 540308, 2011; U2OS MC4R beta-arrestin complementation; percent of melanotan II response, DMSO zero;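 active means activation above a per-plate cutoff, the mean activation of sample wells on that plate plus 3 SD, cut at about 8% in these data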
* marks the source's active call; other numbers are inactive results; . = not tested or not shown.

SMILES	NR2E3 ag-1	NR1D1 modulator	MC4R antag cAMP	PG9 Ab binder	NR2E3 ag-2	MC4R ag barr
CN(C)Cc1ccccc1OC(=O)N(C)C	-11	-1	-1	0	4	-2
C[C@]12CC[C@H](O)C[C@H]1CC[C@@H]1[C@@H]2C[C@@H](O)[C@]2(C)[C@@H](C3=CC(=O)OC3)CC[C@]12O	-17	-2	2	-2	4	24*
COc1ccc(C(=O)C2CCCN(CCc3ccccc3)C2)cc1OC (stereo not drawn)	13	-8	8	0	.	-1
Cc1ccc(C[n+]2c(-c3ccc(C)cc3)cc(-c3ccc(C)cc3)cc2-c2ccc(C)cc2)cc1	99*	.	2	.	1	56*
CC12CCC(O)CC1CCC1C2CCC2(C)C(C3=CC(=O)OC3)C(O)CC12O (stereo not drawn)	-9	-4	2	-1	.	13*
CC(=O)OC1CC(OC2C(O)CC(OC3C(O)CC(OC4CCC5(C)C(CCC6C5CC(O)C5(C)C(C7=CC(=O)OC7)CCC65O)C4)OC3C)OC2C)OC(C)C1OC1OC(CO)C(O)C(O)C1O (stereo not drawn)	-3	-4	2	0	.	24*
O=P1(NCCCl)OCCC(OO)N1CCCl (stereo not drawn)	10	-7	.	0	.	.
COc1ccccc1N1CCN(Cc2ccc3c(c2)OCO3)CC1	1	1	1	2	4	-1
C[C@H]1CCC/C=C/C2C[C@H](O)CC2[C@H](O)/C=C/C(=O)O1 (stereo partly drawn)	96*	.	11	.	0	0
COC(=O)c1ccc(COc2cc(C)cc3oc(=O)c4c(c23)CCCC4)o1	-5	5	-14	0	-1	1
C=CCN1C(=O)/C(=C/c2ccc(Br)s2)C(=O)NC1=S	-2	-7	13	1	1	-1
C[C@]12CCC3C(CC[C@H]4C[C@@H](O)CC[C@]34C)C1CCC2=O (stereo partly drawn)	15	.	-1	.	.	2
CC(C)OC(=O)C1C2c3ccccc3C(c3ccccc32)C1C(=O)O (stereo not drawn)	21	-2	-3	0	4	0
Oc1c(Br)cc(Br)cc1Br	7	0	14	0	1	-1
CC12CCC(O)CC1CCC1C2CCC2(C)C(C3=CC(=O)OC3)CCC12O (stereo not drawn)	-27	3	0	1	.	28*
CC(C)(C)c1ccc(C(=O)C2CCCN(C3CCC3)C2)cc1 (stereo not drawn)	7	1	1	1	-1	-3
O=C1NC(=O)C(=Cc2ccc(-c3ccc(S(=O)(=O)N4CCOCC4)cc3)o2)C(=O)N1	17	0	36*	0	0	-2
COC1C(O)C(C)OC(OC2CCC3(C)C(CCC4C3C(O)CC3(C)C(C5=CC(=O)OC5)CCC43O)C2)C1O (stereo not drawn)	3	-3	3	2	.	18*
C[C@]12CC[C@H]3C(CCC4(O)CC(O)CC[C@]34C=O)C1=CC[C@H]2c1ccc(=O)oc1 (stereo partly drawn)	-43	4	4	0	0	21*
C[C@H]1CCC[C@H](O)CCCCCc2cc(O)cc(O)c2C(=O)O1	-8	-4	-2	0	-2	-1
C[C@@H]1O[C@@H](O[C@H]2C[C@@H](O)[C@]3(CO)[C@@H]4C(CC[C@]3(O)C2)[C@@]2(O)CC[C@H](C3COC(=O)C3)[C@@]2(C)C[C@H]4O)[C@H](O)[C@H](O)[C@H]1O (stereo partly drawn)	0	7	-4	-2	4	28*
Cc1ccc(-c2cc(-c3ccc(C)cc3)[n+](-c3ccc(C(=O)O)cc3)c(-c3ccc(C)cc3)c2)cc1	-6	-4	0	2	4	-1
CN1/C(=C\C=C\C2=[N+](C)c3ccc4ccccc4c3C2(C)C)C(C)(C)c2ccccc21	.	.	.	.	-4	.
Fc1cccc(CCNCc2ccccn2)c1	-23	7	5	-1	1	-1
C[C@]12CC[C@H](O)C[C@H]1CC[C@@H]1[C@@H]2CC[C@]2(C)[C@@H](C3=CC(=O)OC3)CC[C@]12O	-4	0	21	1	1	34*
SMILES	NR2E3 ag-1	NR1D1 modulator	MC4R antag cAMP	PG9 Ab binder	NR2E3 ag-2	MC4R ag barr
COc1ccc(-c2nc3ccccc3c(=O)n2-c2ccc(OC)cc2)cc1	-12	3	1	0	1	-1
O=C(O)c1sc2cc(Cl)ccc2c1Cl	.	.	.	.	10	.
CC(=O)O[C@H]1[C@H]2O[C@]23[C@@H]2CC[C@]4(O)C[C@@H](O)CC[C@]4(C)C2CC[C@]3(C)[C@H]1c1ccc(=O)oc1 (stereo partly drawn)	8	.	4	.	-2	24*
CCn1nc(-c2ccccc2)nc2c(=O)n(C)c(=O)nc1-2	89*	.	-44	.	41*	0
CC1Oc2cc3c(-c4c(O)cc(O)c5c(O)c6c(cc45)OC(C)C(C)C6=O)c(O)cc(O)c3c(O)c2C(=O)C1C (stereo not drawn)	-8	.	20	.	6	9.7*
CCCC[C@@H](C)C[C@@H](C)C(=O)N(C)[C@@H](CC(C)C)C(=O)N[C@H](C(=O)N(C)[C@H](C(=O)N1C[C@@H](O)C[C@H]1C(=O)N1C(=O)C=C[C@@H]1C)C(C)C)C(C)OC(C)=O (stereo partly drawn)	82*	.	-19	.	.	2
